Assay results: publication PMC6865048 (Clinical cancer research : an official journal of the …, 2018)
Values joined by “and” are separate entries in the source; they are usually repeats but may differ in a detail not shown here. Equal entries are not always repeated. “Also recorded” adds a separate entry of the source. Where two headings read alike, the source gives them in different places.

Legend:
phosphohistone-3 (PH3) = type: in vivo, human; conditions: for PH3 expression vs matched archival tissue: 8 hours
In short: (§1)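 A 0.5 cm³ re-resection tumor sample, snap-frozen at -80° C, was compared with FFPE tissue from the same patient's initial resection by IHC. Antibody conditions: γH2AX 1:100, 1 h at room temperature; PH3 1:100, overnight at 4°C; CC3 1:50, overnight at 4°C. Staining was quantified by semiquantitative image analysis. Mean fold change was tested against 1.000 by two-sided one-sample t test, or Wilcoxon signed-rank test if non-normal.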

Wee1 = conditions: cell-based assays; ref https://ncats.nih.gov/files/AZD1775.pdf; cited from earlier work
[1] = type: in vivo, human; conditions: single oral dose of 400 mg, at 2 to 24 h
In short: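 Adult recurrent glioblastoma patients took a single oral dose before resection. Contrast-enhancing tumor was taken intraoperatively, rinsed in ice-cold PBS, blot-dried, snap-frozen and held at -80° C. EDTA blood was spun at 4°C, 1,500 × g, 10 min. Total drug in plasma and tumor was measured by validated LC/MS-MS, and fraction unbound by equilibrium dialysis. Unbound concentration = total × fraction unbound. Kp and Kp,uu = tumor/plasma total and unbound ratios.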

[2] = Safety assessment in the phase 0 trial; type: in vivo, human; conditions: single oral dose 100, 200 or 400 mg, 20 glioblastoma patients
In short: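 Twenty adult glioblastoma patients took a single oral dose before tumor resection. Screening collected demographics and medical history. Baseline safety assessments were physical examination, vital signs, ECOG performance status, concomitant medication record, hematology, biochemistry and urinalysis.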

γH2AX = assay: IHC of double-strand DNA damage in resected tumor vs matched archival tissue; type: in vivo, human; conditions: 8 hours
In short: as §1

[3] = type: in vivo, human
cleaved caspase-3 (CC3) = assay: IHC of programmed cell death in resected tumor vs matched archival tissue; type: in vivo, human; conditions: for CC3 apoptotic marker vs matched archival tissue: 8 hours
In short: as §1

[4] = 8-hour posttreatment interval (discussion)
[5] = covariate model, estimate (%RSE)

With C=CCn1c(=O)c2cnc(Nc3ccc(N4CCN(C)CC4)cc3)nc2n1-c1cccc(C(C)(C)O)n1 [AZD1775] the cell-cycling (phosphohistone-3 (PH3); [4]) was “increased over threefold”, the PH3 expression change (phosphohistone-3 (PH3); 8-hour time interval, all dose cohorts together (n = 12), P = 0.0210) was “increased significantly” and the “PH3 expression vs matched archival tissue” value (phosphohistone-3 (PH3); 200-mg dose cohort) was “Increased expression”. The “PH3 expression vs matched archival tissue” value (phosphohistone-3 (PH3); 400-mg dose cohort) was “substantially increased”, the “in vitro IC50 for inhibition of Wee1 activity and induction of DNA damage as well as G2 checkpoint escape” value (Wee1) was 40 ng/mL and the “mean unbound AZD1775 tumor concentration” value [1] was 85 ng/g. For the same molecule, the “tolerability / adverse effects” value [2] was “No drug-related adverse events; also recorded: well-tolerated; no significant adverse effects were observed”, the “double-stranded DNA damage measured by γH2AX vs matched archival tissue” value (γH2AX; 100- and 400-mg dose cohorts) was “less dramatic” and the “double-stranded DNA damage measured by γH2AX vs matched archival tissue” value (γH2AX; 200-mg dose cohort) was “increased”. The “CL/F, apparent oral clearance” value ([3]; base model, estimate (%RSE)) was 160 (15) L/hour, the “IIV of Ka” value ([3]; base model, estimate (%RSE)) was 100 (310) CV% and the Ka ([3]; base model, estimate (%RSE)) was 2.00 (114) h^−1. The “B, covariate effect of glomerular filtration rate on CL/F” value ([3]; covariate model, CL/F = A + B × (GFR - 98), estimate (%RSE)) was 1.7 (44), the “IIV of Ka” value [3, 5] was 100 (300) CV% and the Ka [3, 5] was 2.10 (111) h^−1. For the same molecule, the “V/F, apparent volume of distribution” value [3, 5] was 1,500 (17) L, the “CL/F, apparent oral clearance” value ([3]; covariate model, typical patient with GFR of 98 mL/minute, estimate (%RSE)) was 160 L/hour and 160^a (14) L/hour and the “interindividual variability of CL/F explained by glomerular filtration rate” value ([3]; covariate on CL/F) was 17%. For the same molecule, the Vd/F ([3]; human, plasma, oral) was 1500 L, the “first-order absorption rate constant (Ka)” value ([3]; one-compartment model, single oral dose 100, 200, 400 mg, glioblastoma patients) was 2.1 h⁻¹ and the programmed cell death (cleaved caspase-3 (CC3); [4]) was “increased threefold”. For the same molecule, the “mean increase in CC3 expression” value (cleaved caspase-3 (CC3); 8-hour time interval, all dose cohorts together (n = 12), P = 0.0727) was “+112.2%”, the “CC3 apoptotic marker vs matched archival tissue” value (cleaved caspase-3 (CC3); 200-mg dose cohort) was “increased most” and the “CC3 apoptotic marker vs matched archival tissue” value (cleaved caspase-3 (CC3); 400-mg group) was “modest increase”.
